Non-standard residues stand in square brackets, D forms with d. Residues, ends and D or L forms follow the SMILES beside them. *: point of attachment. X1 = CC[N+]1=C(C=CC=CC=C2N(CCCCCC(=O)NCCN3C(=O)CC(*)C3=O)c3ccc(S(=O)(=O)O)cc3C2(C)C)C(C)(C)c2cc(S(=O)(=O)[O-])ccc21; Ahx = NCCCCCC(=O)O
Tests used:
[1] = Tumor standardized uptake value; assay type: in vivo; settings: PyMT, mouse, iv, 10 nmol
[2] = Cleavage of Cy5-labeled ACPPs by tumor tissue extract; assay type: in vitro ADME, mouse; settings: 5 μM purified Cy5-labeled peptide, 2% tumor extract, 37 °C, 2 h, 16% Tricine gel
Procedure, shortened: (§1)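 Fresh mouse tissue was gently homogenized in PBS on ice and spun at 14,000 × g for 1 min; the supernatant was used. 5 μM purified Cy5-labeled test peptide was incubated with 2% liver or tumor extract in PBS containing ZnCl2 at 37 °C for 2 h. Cleaved and uncleaved peptide were resolved on 16% Tricine gels and imaged by fluorescence.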

[3] = Cleavage of Cy5-labeled ACPP by liver tissue extract; assay type: in vitro ADME, mouse; settings: 5 μM purified Cy5-labeled peptide, 2% liver extract, 37 °C, 2 h, 16% Tricine gel
Procedure, shortened: as §1

plasmin = plasmin (Homo sapiens, UniProt P00747); test: Cleavage by purified plasmin; assay type: in vitro ADME; settings: 5 μM purified Cy5-labeled peptide, 50 nM plasmin, 37 °C, 2 h, 16% Tricine gel
Sequence of plasmin (P00747 581-810 limits assumed): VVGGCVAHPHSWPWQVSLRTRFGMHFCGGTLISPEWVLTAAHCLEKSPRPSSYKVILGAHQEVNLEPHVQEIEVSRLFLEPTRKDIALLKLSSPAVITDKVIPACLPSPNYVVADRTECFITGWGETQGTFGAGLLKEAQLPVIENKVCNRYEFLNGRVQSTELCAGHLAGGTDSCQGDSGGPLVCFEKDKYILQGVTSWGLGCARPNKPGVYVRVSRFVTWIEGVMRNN
Sequence of plasmin (P00747 97-580 partner limits assumed): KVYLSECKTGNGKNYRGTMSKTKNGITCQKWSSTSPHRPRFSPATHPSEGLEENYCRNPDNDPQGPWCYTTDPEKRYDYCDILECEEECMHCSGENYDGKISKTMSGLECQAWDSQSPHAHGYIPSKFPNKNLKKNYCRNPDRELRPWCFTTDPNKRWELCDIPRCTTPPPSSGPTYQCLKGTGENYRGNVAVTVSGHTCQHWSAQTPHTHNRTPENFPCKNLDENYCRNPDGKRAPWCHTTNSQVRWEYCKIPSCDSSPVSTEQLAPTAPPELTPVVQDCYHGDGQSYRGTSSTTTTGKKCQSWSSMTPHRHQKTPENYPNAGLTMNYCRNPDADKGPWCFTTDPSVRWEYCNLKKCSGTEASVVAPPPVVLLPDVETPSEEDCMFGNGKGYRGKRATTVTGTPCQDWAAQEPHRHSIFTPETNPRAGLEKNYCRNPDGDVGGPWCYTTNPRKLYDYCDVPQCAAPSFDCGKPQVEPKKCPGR
Procedure, shortened: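 Plasmin at 50 nM was incubated with 5 μM purified Cy5-labeled test peptide at 37 °C for 2 h, run alongside 2% tumor, liver or kidney extract digests. Products were resolved on 16% Tricine acrylamide gels and detected by Cy5 fluorescence imaging.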

PyMT mammary tumors = test: Fluorescence imaging contrast in PyMT tumor-bearing mice; assay type: in vivo, mouse; settings: PyMT mice, fluorescence imaging 6 h after injection of 10 nmol
Procedure, shortened: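 PyMT transgenic mice bearing spontaneous mammary tumors were anesthetized with ketamine 80 mg/kg plus midazolam 5 mg/kg (1:1) and weighed. They were injected via the tail vein with Cy5 peptide: free peptide 100 μl of 100 μM (10 nmol) or albumin-reactive peptide 100 μl of 30 μM (3 nmol). Maestro imaging (ex 640 ± 24 nm, em >700 nm) was done at 6 h or 48 h, comparing tumor with adjacent normal tissue.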

CC[N+]1=C(C=CC=CC=C2N(CCCCCC(=O)NCCN3C(=O)CC(SC[C@@H](NC(=O)[C@@H](CCCNC(=N)N)NC(=O)[C@@H](CCCNC(=N)N)NC(=O)[C@@H](CCCNC(=N)N)NC(=O)[C@@H](CCCNC(=N)N)NC(=O)[C@@H](CCCNC(=N)N)NC(=O)[C@@H](CCCNC(=N)N)NC(=O)[C@@H](CCCNC(=N)N)NC(=O)[C@@H](CCCNC(=N)N)NC(=O)[C@@H](CCCNC(=N)N)NC(=O)[C@H](CC(C)C)NC(=O)[C@H](CCCCNC(C)=O)NC(=O)[C@H](CC(C)C)NC(=O)[C@H](CCC(N)=O)NC(=O)[C@H](CC(C)C)NC(=O)[C@H](CCCNC(=N)N)NC(=O)CCCCCNC(=O)[C@@H](CCC(=O)O)NC(=O)[C@@H](CCC(=O)O)NC(=O)[C@@H](CCC(=O)O)NC(=O)[C@@H](CCC(=O)O)NC(=O)[C@@H](CCC(=O)O)NC(=O)[C@@H](CCC(=O)O)NC(=O)[C@@H](CCC(=O)O)NC(=O)[C@@H](CCC(=O)O)NC(=O)[C@H](N)CCC(=O)O)C(N)=O)C3=O)c3ccc(S(=O)(=O)O)cc3C2(C)C)C(C)(C)c2cc(S(=O)(=O)[O-])ccc21 (some centres unmarked) [RLQLK(Ac)L ACPP] (H-[dE][dE][dE][dE][dE][dE][dE][dE][dE][Ahx]RLQLK(Ac)L[dR][dR][dR][dR][dR][dR][dR][dR][dR][dC](X1)-NH2)
SUV at 6 h [1]: 0.48 ± 0.04 SUV
cleavage by tumor extracts, comparison with parent (in words) [2]: efficiently cleaved
cleavage by liver tissue extract compared with parent RLQLKL ACPP (in words) [3]: significantly reduced
cleavage by plasmin (in words) (plasmin): not cleaved
Tumor to non-tumor contrast, free peptide (PyMT mammary tumors): less than 3 fold

— PMC2903386 (The Journal of Biological Chemistry, 2010)
